In ChEMBL document CHEMBL1157772, “In vitro cytotoxic activity of isolated acridones alkaloids from Zanthoxylum leprieurii Guill. et Perr” (Bioorg Med Chem, 2010):

What was measured:
Assay type in all cases: functional, cell-based
[1] = test system: DLD-1; assay: Cytotoxicity against human DLD1 cells after 48 hrs by resazurin reduction assay; details: DLD-1, 48 h
Method in brief: (§1)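 Cell lines from ATCC, grown in MEM with Earle's salts, 10% fetal calf serum, vitamins, sodium pyruvate, non-essential amino acids, penicillin/streptomycin, at 37 °C, 5% CO2. Cells (5 × 10^3/well) adhered 16 h, then exposed 48 h to increasing concentrations in medium with 0.25% (v/v) final DMSO. Resazurin reduction read by fluorescence (ex 530/em 590 nm). IC50 as mean ± SD, two experiments in triplicate.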

[2] = Cytotoxicity against human WS1 cells after 48 hrs by resazurin reduction assay; details: WS1, 48 h; method in brief: as §1
[3] = test system: A549; assay: Cytotoxicity against human A549 cells after 48 hrs by resazurin reduction assay; details: A549, 48 h; method in brief: as §1

**Q.** With `COc1c(O)cc2c(c1OC)c(=O)c1ccccc1n2C` as the compound, how does the IC50 [1] read?
**A.** 77 µM

**Q.** And the IC50 [2]?
**A.** 74 µM

**Q.** And the IC50 [3]?
**A.** 52 µM

**Q.** With `COc1cc(O)c2c(=O)c3ccccc3n(C)c2c1` as the compound, how does the IC50 [1] read?
**A.** 27 µM

**Q.** What about the IC50 [2] of the same compound?
**A.** 51 µM

**Q.** And the IC50 [3]?
**A.** 31 µM

**Q.** What does the source list for `COc1cc(O)c(OC)c2c1c(=O)c1ccccc1n2C`?
**A.** IC50 [1]: > 100 µM; IC50 [2]: > 100 µM; IC50 [3]: > 100 µM

**Q.** What does the source list for `CCCCCCCCCCCCCCCCCCCCCCCC(=O)NCCc1ccc(O)cc1`?
**A.** IC50 [1]: > 100 µM; IC50 [2]: > 100 µM; IC50 [3]: > 100 µM

**Q.** With `COc1cc2c(c(O)c1OC)c(=O)c1ccccc1n2C` [ARBORININE] as the compound, how does the IC50 [1] read?
**A.** 74 µM

**Q.** What about the IC50 [2] of the same compound?
**A.** 56 µM

**Q.** What about the IC50 [3] of the same compound?
**A.** 35 µM

**Q.** Which results are given for `COc1cc([C@@H]2c3cc4c(cc3[C@@H](O[C@@H]3O[C@@H]5CO[C@@H](C)O[C@H]5[C@H](O)[C@H]3O)[C@H]3COC(=O)[C@H]23)OCO4)cc(OC)c1O` [ETOPOSIDE]?
**A.** IC50 [1]: 10 µM; IC50 [2]: 4.3 µM; IC50 [3]: 16 µM

**Q.** With `COc1ccc([C@@H]2CC(=O)c3c(O)cc(O[C@@H]4O[C@H](CO[C@@H]5O[C@@H](C)[C@H](O)[C@@H](O)[C@H]5O)[C@@H](O)[C@H](O)[C@H]4O)cc3O2)cc1O` [HESPERIDIN] as the compound, how does the IC50 [1] read?
**A.** > 100 µM

**Q.** What about the IC50 [2] of the same compound?
**A.** > 100 µM

**Q.** What about the IC50 [3] of the same compound?
**A.** > 100 µM

**Q.** With `COc1cc2ccc(=O)oc2cc1OC` [SCOPARONE] as the compound, how does the IC50 [1] read?
**A.** > 100 µM

**Q.** What about the IC50 [2] of the same compound?
**A.** > 100 µM

**Q.** And the IC50 [3]?
**A.** > 100 µM

**Q.** With `COc1cc(O)cc2c1c(=O)c1ccccc1n2C` [TEGERRARDIN A] as the compound, how does the IC50 [1] read?
**A.** 71 µM

**Q.** What about the IC50 [2] of the same compound?
**A.** 42 µM

**Q.** And the IC50 [3]?
**A.** 36 µM
